Bioassay records: PubChem, several laboratories
Yeast superoxide: caloric restriction mimetics inhibiting age-related superoxide in yeast. 330,000 tested, 0.18% active. S. cerevisiae aged cells, superoxide DHE fluorescence; stronger effect = lower value. superoxide response (% of plate mean), % at 10 µM;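 active = superoxide response under a set limit, about three screen SD below normal, cut at about 65% in these data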;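 note: yeast aged for seven days with compound at 30 °C before DHE staining; 100% = average MFI of all compound-treated wells on the plate with controls excluded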
NRP1-CendR mod: NRP-1/CendR interaction modulation; O14786; FAM-RPARPAR peptide binding to NRP-1, fluorescence polarization; inhibition, % at 25 µM; 360,000 tested, 0.85% active;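 active = inhibition or corrected inhibition above about 18%, plus a signal ratio from 0.5 to 1.5, limit read from the data, passing the limit was not always enough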
Target sequence (O14786 whole entry, looked up): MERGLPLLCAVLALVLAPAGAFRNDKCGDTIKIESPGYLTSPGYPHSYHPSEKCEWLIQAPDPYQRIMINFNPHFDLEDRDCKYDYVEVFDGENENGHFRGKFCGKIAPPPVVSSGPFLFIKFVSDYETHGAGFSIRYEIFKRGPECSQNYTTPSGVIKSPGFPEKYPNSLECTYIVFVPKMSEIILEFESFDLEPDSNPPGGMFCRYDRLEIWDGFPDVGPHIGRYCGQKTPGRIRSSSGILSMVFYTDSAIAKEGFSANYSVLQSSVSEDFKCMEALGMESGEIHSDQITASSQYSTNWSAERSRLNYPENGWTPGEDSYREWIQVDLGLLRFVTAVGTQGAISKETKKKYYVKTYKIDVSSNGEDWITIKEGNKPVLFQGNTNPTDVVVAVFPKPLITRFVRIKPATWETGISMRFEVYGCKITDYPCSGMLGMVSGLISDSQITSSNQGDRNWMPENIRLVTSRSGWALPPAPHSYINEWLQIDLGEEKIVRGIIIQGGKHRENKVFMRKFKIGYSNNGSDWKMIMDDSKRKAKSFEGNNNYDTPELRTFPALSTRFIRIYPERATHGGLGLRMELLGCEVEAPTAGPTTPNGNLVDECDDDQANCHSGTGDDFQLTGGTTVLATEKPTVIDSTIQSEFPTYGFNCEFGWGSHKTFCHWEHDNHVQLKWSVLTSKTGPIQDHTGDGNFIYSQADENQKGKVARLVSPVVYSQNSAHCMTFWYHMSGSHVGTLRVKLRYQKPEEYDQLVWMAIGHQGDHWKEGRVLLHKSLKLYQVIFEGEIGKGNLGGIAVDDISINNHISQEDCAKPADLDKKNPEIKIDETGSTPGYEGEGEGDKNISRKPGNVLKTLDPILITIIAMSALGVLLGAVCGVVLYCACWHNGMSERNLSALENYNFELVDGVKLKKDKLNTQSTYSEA
T cruzi inh: T. cruzi replication inhibition | 300,000 tested, 1.4% active | T. cruzi beta-gal in NIH3T3, luminescence, 90 h | AID 1885 | inhibition, % (concentration not given with the values);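 active = mean inhibition across valid replicates above about 55%, limit read from the data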;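 note: signal also drops with host cell toxicity which is not excluded here; 0% = plate median of DMSO wells and 100% = zero luminescence signal; higher percent means less beta-gal luminescence so fewer parasites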
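Assay system: NIH/3T3 fibroblasts plus reporter T. cruzi. Amount: NIH/3T3 cells, 5,000 per well. Buffer or medium: DMEM, 2% fetal bovine serum. Doses: compound pinned at 50 nL/well, DMSO. Schedule: ≥90 h infection period, 3 h prior cell attachment. Signal: luminescent β-galactosidase signal after 60 min lysis. Read-out: parasite load inhibition, %.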
HIF activator: HIF pathway transcriptional activation. U2OS HRE-luciferase reporter, luminescence; normalized: DMSO 0%, desferrioxamine 100%. activation, % at 7.5 µM (by protocol). 300,000 tested, 0.32% active. AID 1910;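 active = mean activation of at least 10% of the iron chelator positive control signal, with at least half of replicates also reaching 10%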
V-ATPase pHluor: yeast V-ATPase proton transport regulation by pHLuorin; S. cerevisiae, pHLuorin cytosolic pH fluorescence; response, % at 10 µM; 350,000 tested, 0.37% active; AID 504577; in the data active = response mostly above about 7.3%, no sharp cut-off; inactive = mostly below about 5.4%; note: actives read high
AI-2 QS mod: modulators of Vibrio harveyi AI-2 quorum sensing system | activity change, % at 7.5 µM | 300,000 tested, 0.4% active | Vibrio harveyi JMH597 AI-2 luminescence/OD600 ratio, 9 h; stronger effect = lower value; strain lacks LuxN and CqsS sensors; 0 = neutral-control median; in the data active = activity change below about -75%, passing the limit was not always enough;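 note: luminescence divided by OD600 gain over 9 h not by final OD600 alone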
CR mimetic CP: confirmation of caloric restriction mimetics inhibiting yeast age-related superoxide. superoxide response (% of plate), % at 10 µM. shares compounds with Yeast superoxide. S. cerevisiae aging, superoxide DHE fluorescence; stronger effect = lower value. AID 434994. 850 tested, 1% active;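 active = superoxide signal below 65% of the plate average of sample wells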;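 note: cells aged with compound for 7 days at 30 degrees C before staining; 100% equals mean DHE fluorescence of all compound wells on the plate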
DHE fluor count: compound alters DHE oxidation or fluorescence in yeast; shares compounds with Yeast superoxide; S. cerevisiae BY4741, flow cytometry; stronger effect = lower value; fluorescence response, % at 10 µM; 850 tested, under 10 active;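 active = fluorescence response below 15%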;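 note: percent of the mean fluorescence averaged over all compound wells on the plate; lower means stronger quenching of DHE signal or ROS scavenging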
An asterisk follows results filed as active; · = not tested or not shown. Sampled rows, rich in hits. Any-hit rate of the full collection: about 3%.

SMILES | Yeast superoxide | NRP1-CendR mod | T cruzi inh | HIF activator | V-ATPase pHluor | AI-2 QS mod | CR mimetic CP | DHE fluor count
Cc1ccc(S(=O)(=O)N2CCN=C2SCc2ccccc2)cc1 | 62.7* | 6.4 | 31.7 | 0.1 | -0.1 | -5.0 | 99.1 | 100.4
CCOc1ccc(C(=O)N2CCN(c3cccc(Cl)c3)CC2)cc1 | 115.2 | 13.9 | -8.3 | 0.4 | 0.7 | -12.9 | 104.1 | 89.4
CCN(CC)c1ccc(/C=C/c2cc(-c3ccccc3)c3ccccc3n2)cc1 | 54.5* | 146.6 | 25.1 | -28.8 | -84.4 | 25.1 | 90.9 | 100.7
CCOc1ccc(OCCC(=O)Nc2ccc3c(c2)OCO3)cc1 | 102.5 | 2.1 | · | · | -0.8 | · | · | ·
C=CCNC(=O)C1CC(=O)N(c2ccc(OCC(=O)Nc3ccc(CC)cc3)cc2)C1 (centres undefined) | 57.8* | -15.8 | -22.7 | -0.1 | -0.4 | 9.0 | 112.0 | 110.7
O=C(N/N=C/c1ccccc1)c1ccc(OCc2ccccc2)cc1 | 115.1 | 3.4 | -13.3 | 1.4 | · | 26.4 | · | ·
C=CCOn1c(=O)c(-c2cccs2)[n+]([O-])c2ccccc21 | 61.7* | -1.3 | 19.2 | 0.1 | 2.9 | 9.8 | 92.3 | 110.3
O=C(COc1ccc(NC(=O)c2ccccc2)cc1)c1ccccc1 | 94.2 | -1.1 | -4.3 | 0.6 | -4.5 | 6.1 | · | ·
CCOc1ccc2nc(NCCCNS(=O)(=O)c3ccccc3)c(C#N)cc2c1 | 64.7* | -18.1 | 13.6 | -0.7 | -2.5 | 8.8 | 99.8 | 92.3
C=CCN=C1S/C(=C/c2ccc([N+](=O)[O-])cc2)C(=O)N1CC=C | 59.8* | 4.0 | 1.0 | -0.1 | -1.8 | 20.7 | 76.5 | 89.2
CCOc1ccc(C(=O)N2CCN(c3cccc(C)c3C)CC2)cc1 | 99.3 | -8.6 | -1.6 | -0.3 | 0.4 | 1.4 | 107.3 | 89.1
CC(=O)c1cnc2c(-c3ccccc3)c(-c3ccccc3)nn2c1C | 109.2 | 5.3 | 22.3 | -2.1 | -1.2 | 9.7 | 115.9 | 122.4
O=C(CC(Cc1ccccc1)C(=O)O)Nc1ccc(Cl)c(Cl)c1 (centres undefined) | 106.8 | 4.1 | -4.8 | -0.8 | 3.5 | 9.0 | · | ·
CCOc1cc(S(=O)(=O)N2CCCC2)c(C)cc1C | 99.0 | 13.7 | 16.5 | 0.2 | 1.5 | 22.0 | 104.3 | 103.7
O=C(COC(=O)CCC(=O)c1ccccc1)NCCc1ccccc1 | 108.7 | -0.9 | -9.5 | -2.5 | -5.3 | -5.7 | · | ·
Cc1cccc(-n2ncc3c(N4CCOCC4)ncnc32)c1 | 96.7 | -8.8 | 4.2 | -2.5 | -1.4 | 20.5 | 100.0 | 91.1
O=C(CN1CCN(c2ccccn2)CC1)Nc1ccc(Cl)c(C(F)(F)F)c1 | 102.0 | -14.5 | 13.5 | -0.2 | -2.8 | 10.6 | 95.4 | 102.6
O=c1c2sc(-c3ccccc3)cc2nc2n1CCC2 | 47.6* | 1.5 | 11.3 | -5.6 | 0.8 | -4.3 | 82.9 | 106.5
Cc1n[nH]c(C)c1S(=O)(=O)N1CCC(C(=O)N2CCn3c2nc2ccccc23)CC1 | 111.2 | -16.3 | 11.2 | 0.1 | -0.6 | 18.4 | · | ·
CC(C)N(CC(N)=O)C(=O)c1sc2cc(F)ccc2c1Cl | 89.6 | -7.2 | -5.0 | -0.3 | 1.0 | 7.0 | · | ·
Cc1ccc(/C=N/NC(=O)c2nnn(-c3nonc3N)c2CNc2ccccc2)cc1 | 64.8* | 12.2 | 6.4 | -0.4 | -0.9 | 7.8 | 122.0 | 106.6
O=S1(=O)C[C@@H](N2CCC[C@@H]2CO)[C@H](COCc2ccccc2)N1 | · | 2.2 | · | · | · | · | · | ·
COc1ccc(S(=O)(=O)N2CCC3(CC2)CC(=O)c2ccccc2O3)cc1C | 65.3* | 17.7 | -18.0 | -0.2 | -2.9 | -1.2 | 100.1 | 96.1
CN1CCN(C2=Cc3cc(Cl)ccc3Sc3cc(F)ccc32)CC1 | 59.9* | 3.0 | 38.5 | -4.1 | -1.2 | 14.2 | 94.4 | 92.8
COc1c(C)cc(S(=O)(=O)N2CCCC2)c(C)c1C | 108.9 | 7.5 | 5.5 | 0.1 | -2.3 | 4.1 | 96.8 | 94.5
SMILES | Yeast superoxide | NRP1-CendR mod | T cruzi inh | HIF activator | V-ATPase pHluor | AI-2 QS mod | CR mimetic CP | DHE fluor count
COc1cc(C)c(S(=O)(=O)N2CCCC2)cc1C(C)C | 91.1 | -0.1 | 15.0 | -0.1 | 3.3 | 12.2 | 92.4 | 89.7
CC1CCCN(S(=O)(=O)c2ccc(C(=O)Nc3nnc(C4CC4)o3)cc2)C1 (centres undefined) | 64.7* | -14.2 | -5.9 | -0.3 | 0.7 | 16.8 | 93.1 | 100.1
COc1ccccc1-c1nnc(NC(=O)c2ccc(S(=O)(=O)N3CCCC3)cc2)o1 | 101.0 | 9.2 | -20.2 | -0.8 | 2.7 | 0.4 | 116.1 | 105.6
COc1c(O)c(=O)n2c3ccccc3c3ccnc1c32 | 62.4* | 13.9 | -4.9 | -0.3 | -3.2 | 26.0 | 88.6 | 95.2
Cc1ccc(Cl)cc1NS(=O)(=O)c1cn(C)nc1C | 60.6* | -14.4 | -1.2 | 0.5 | 1.6 | -3.5 | 101.6 | 96.6
CCC(CC)C(=O)Nc1cccc(C(=O)Nc2nccs2)c1 | 110.0 | -6.1 | 5.9 | -0.1 | 2.5 | 15.8 | · | ·
COc1cc(C)c(S(=O)(=O)N2CCCC2)cc1C | 58.9* | 12.2 | -17.6 | -0.3 | -1.8 | 27.2 | 80.2 | 91.8
COc1ccc(S(=O)(=O)NC(N)=NCCc2ccc(OC)c(OC)c2)cc1C | 63.9* | -8.5 | -1.1 | 0.2 | -0.1 | 5.5 | 100.3 | 90.3
Cc1ccc(S(=O)(=O)N2C(=O)CCC2C(=O)Nn2cnnc2)cc1 (centres undefined) | 100.1 | 3.8 | -9.0 | -0.1 | -3.5 | 16.1 | · | ·
O=C(Cc1csc(NC(=O)Nc2ccc(Cl)cc2)n1)NC1CCCC1 | 101.8 | 4.9 | -4.2 | 0.3 | 8.4 | -3.4 | · | ·
COCCNC(=O)c1cccc(OC2CCN(Cc3ccc(C(=O)OC)cc3)CC2)c1 | 102.5 | 0.3 | -0.9 | -0.8 | -2.1 | 5.0 | · | ·
COC(=O)c1cn(-c2ccccc2)nc1-c1ccccc1 | 104.2 | 5.2 | -1.6 | -0.1 | 2.1 | 11.7 | · | ·
CC1=CC2=C(OC1N(C)C)c1cccc3cccc(c13)C2=O (centres undefined) | 95.2 | 33.1 | 9.5 | -0.6 | -1.1 | 53.9 | · | ·
CCCCn1c(N)c(N(CC(C)C)C(=O)c2ccc(-c3ccc(C(C)=O)cc3)o2)c(=O)[nH]c1=O | 64.8* | -16.3 | -0.4 | 0.8 | 2.3 | -2.5 | 110.4 | 103.2
CCc1ccc2oc(C(=O)N3CCN(c4ccccc4OC)CC3)cc(=O)c2c1 | 62.0* | 2.7 | 0.6 | -33.5 | -0.6 | -2.7 | 105.7 | 94.9
CCCn1c(=O)c(C(=O)NNC(=O)c2ccc(Cl)cc2Cl)c(O)c2ccccc21 | 59.6* | 9.6 | -0.5 | -0.3 | -2.3 | -24.0 | 106.5 | 105.1
O=C(/C=C/c1ccc(F)cc1)Nc1cc(S(=O)(=O)N2CCOCC2)ccc1N1CCOCC1 | · | -9.2 | · | · | · | · | · | ·
